From ChEMBL document CHEMBL4411297, “Discovery, synthesis and anti-atherosclerotic activities of a novel selective sphingomyelin synthase 2 inhibitor” (Eur J Med Chem, 2019) come the findings set out here.

The MRT inf is the average time that molecules of a dose stay in the body. A word on the AUC(0-inf): it is the area under the concentration-time curve extrapolated to infinity. What is called Cmax is the maximum level reached in the sampled fluid or tissue. For orientation: Tmax means the time at which the peak concentration occurs. Usually IC50 stands for the concentration that gives 50% inhibition.

Calls of active or inactive are those of the source. No cut-off for these calls is given here.

Series [1] is described as follows: MRT (0 to infinity) in C57BL/6J mouse at 25 mg/kg/day, ig by HPLC-MS/MS analysis. The following applies: in vivo, po. In kind it is ADME, organism-based. A digest of the protocol: (§1)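 Male C57BL/6J mice (6–8 weeks, ~20 g), fasted 12 h, given a single intragastric dose of 25, 50 or 100 mg/kg in 10% DMSO/30% PEG/0.9% NaCl. Retro-orbital blood at 5 min to 8 h; plasma protein-precipitated with methanol plus internal standard, assayed by LC-MS/MS; noncompartmental analysis. Mean ± SD, n = 6.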

Series [2] in a line: AUC (0 to infinity) in C57BL/6J mouse at 25 mg/kg/day, ig by HPLC-MS/MS analysis. In kind it is ADME, organism-based. Further details: dose 25 mg/kg/day, time infinity, route intragastric. The following applies: in vivo, po. The method, boiled down: (§2)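 Male C57BL/6J mice, six to eight weeks old, about 20 g, fasted 12 h with free water. Given a single intragastric dose of 25, 50 or 100 mg/kg in 10% DMSO/30% PEG-100/0.9% NaCl. Blood taken retro-orbitally at 5 min to 8 h. Plasma protein-precipitated with methanol plus internal standard, then HPLC-MS/MS on a C18 column. Noncompartmental analysis, n = 6.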

The subject of series [3] is BMDM. Briefly: Induction of cytosolic IkappaBalpha […] in LPS-stimulated C57BL/6J mouse bone marrow derived macrophages preincubated for 17 hrs followed by LPS-stimulation and measured after 6 hrs by Western blot analysis. In kind it is functional, cell-based. The method, boiled down: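 Bone marrow-derived macrophages from femurs of 8-week-old male C57BL/6J mice, preincubated with a range of concentrations for 17 h, then stimulated with 1 µg/ml LPS. Cells lysed in RIPA buffer with protease inhibitors. Western blot probed for IκBα with β-actin as loading control, ECL detection. Mean ± SD, n = 7.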
A general note: In western blotting, separated proteins are transferred to a membrane and probed.

Series [4] deals with Mus musculus. Put plainly: Anti-atherosclerotic activity in apoE knockout mouse fed with western-type diet assessed as reduction in macrophage content at 12.5 mg/kg/day, ig for 7 weeks by immunostaining assay relative to control. In kind it is functional. Further details: scale not given: the % may be the effect or the level left. A digest of the protocol: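 ApoE KO mice on Western-type diet, dosed by gavage at 12.5 or 40 mg/kg/day for 7 weeks. Aortic root sections 4 µm thick immunostained with MOMA-2: primary antibody 1 h at room temperature, biotinylated secondary, HRP-streptavidin, DAB, hematoxylin counterstain. Stained area quantified and expressed relative to vehicle.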

Series [5] deals with Mus musculus. Briefly: Anti-atherosclerotic activity in apoE knockout mouse fed with western-type diet assessed as reduction in monocyte count at 12.5 mg/kg/day, ig for 7 weeks by flow cytometric analysis relative to control. In kind it is functional. Further details: scale not given: the % may be the effect or the level left. The method, boiled down:
(§3)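 ApoE KO mice started at 8 weeks old on Western-type diet for 6 weeks. Then dosed by gavage daily with vehicle, 12.5 or 40 mg/kg for 7 weeks with the diet continued, 10 mice per group. Blood single-cell suspensions stained with antibodies in PBS and analysed by flow cytometry. Mean ± SD, n = 5.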
On the technique in general: A flow cytometer gives signals particle by particle.

Series [6] deals with Mus musculus. Put plainly: Anti-atherosclerotic activity in apoE knockout mouse fed with western-type diet assessed as reduction in lesions in whole aorta at 40 mg/kg/day, ig for 7 weeks by oil-red O staining-based assay relative to control. Format: functional. Further details: scale not given: the % may be the effect or the level left. A digest of the protocol: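 ApoE KO mice fed Western-type diet, then given 12.5 or 40 mg/kg/day by gavage in 30% PEG-400/10% DMSO/0.9% NaCl for 7 weeks. Aortic root: H&E-stained 4 µm sections, mean lesion area from 6 sections per animal. Whole aorta: en face Oil Red O staining, percentage of area stained. Compared with vehicle, n = 10.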

The subject of series [7] is Mus musculus. Briefly: Anti-atherosclerotic activity in ig dosed apoE knockout mouse fed with western-type diet assessed as reduction in plasma sphingomyelin level. Format: functional, organism-based. A digest of the protocol: (§4)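 ApoE KO mice on Western-type diet, dosed by gavage at 12.5 or 40 mg/kg/day for 7 weeks, n = 10. Blood collected at 20 weeks of age. Plasma SM measured by a previously reported method. ALT and AST read on an automated biochemical analyzer.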

Series [8] in a line: Cmax in C57BL/6J mouse at 50 mg/kg/day, ig by HPLC-MS/MS analysis. In kind it is ADME, organism-based. Also noted: dose 50 mg/kg/day, route intragastric. The note with it: in vivo, po. A digest of the protocol:
as §2

Series [9] can be described thus: Cmax in C57BL/6J mouse at 25 mg/kg/day, ig by HPLC-MS/MS analysis. Format: ADME, organism-based. Further details: dose 25 mg/kg/day, route intragastric. The note with it: in vivo, po. A digest of the protocol: as §2
Series [10] in a line: Tmax in C57BL/6J mouse at 25 mg/kg/day, ig by HPLC-MS/MS analysis. In kind it is ADME, organism-based. The note with it: in vivo, po. A digest of the protocol:
as §1

Series [11] relates to Mus musculus. Put plainly: Anti-atherosclerotic activity in apoE knockout mouse fed with western-type diet assessed as reduction in CD11b+/CD11c+ dendritic cells at 12.5 mg/kg/day, ig for 7 weeks by flow cytometric analysis. Format: functional, organism-based. A digest of the protocol: as §3
Series [12] deals with T1, Phosphatidylcholine:ceramide cholinephosphotransferase 2 (Homo sapiens, UniProt Q8NHU3).
T1 sequence (Q8NHU3 whole entry): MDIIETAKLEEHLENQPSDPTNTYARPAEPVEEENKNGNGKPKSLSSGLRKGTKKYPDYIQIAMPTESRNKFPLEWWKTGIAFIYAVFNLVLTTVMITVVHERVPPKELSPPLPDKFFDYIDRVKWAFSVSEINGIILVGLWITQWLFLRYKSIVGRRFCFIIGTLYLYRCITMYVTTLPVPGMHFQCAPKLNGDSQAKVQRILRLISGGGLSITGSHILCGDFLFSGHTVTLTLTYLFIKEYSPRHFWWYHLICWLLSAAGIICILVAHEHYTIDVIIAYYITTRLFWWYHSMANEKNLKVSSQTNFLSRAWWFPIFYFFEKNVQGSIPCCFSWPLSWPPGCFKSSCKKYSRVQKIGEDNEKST
Put plainly: Inhibition of SMS2 (unknown origin) over-expressed in H5 insect cell lysate using C6-NBD-Ceramide and DMPC as substrates preincubated for 30 mins followed by substrate addition and measured after 2 hrs by TLC or HPLC method. Format: subcellular.

Series [13] relates to BMDM. Put plainly: Inhibition of LPS-induced MCP1 production in C57BL/6J mouse bone marrow derived macrophages at 6.25 to 50 uM preincubated for 17 hrs followed by LPS-stimulation and measured after 6 hrs by ELISA. Format: functional, cell-based. A digest of the protocol: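 Mouse bone marrow-derived macrophages exposed to a range of inhibitor concentrations for 17 h, then LPS 50 ng/ml for 6 h; IL-6 and MCP-1 in culture medium quantified by ELISA. Mean ± SD, n = 7.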
Background: An ELISA detects its analyte on a solid surface through an enzyme-linked reagent.

Series [14] concerns Mus musculus. Briefly: Down regulation of sphingomyelin levels in C57BL/6J mouse plasma at 100 mg/kg/day, ig qd for 7 days measured on day 3 and 7. In kind it is functional, organism-based. A digest of the protocol: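 C57BL/6J mice dosed by gavage at 100 mg/kg once daily for 7 days. Plasma SM sampled on days 0, 3 and 7. Plasma ALT and AST measured on day 7 by automated analyzer. Compared with vehicle, n = 10.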

The nature of series [15]: MRT (0 to infinity) in C57BL/6J mouse at 100 mg/kg/day, ig by HPLC-MS/MS analysis. In kind it is ADME, organism-based. The note with it: in vivo, po. A digest of the protocol:
as §1

Series [16] deals with Mus musculus. Briefly: Anti-atherosclerotic activity in apoE knockout mouse fed with western-type diet assessed as reduction in CD11b+/Ly6C++/Ly6G+ dendritic cells at 12.5 mg/kg/day, ig for 7 weeks by flow cytometric analysis relative to control. Format: functional. Further details: scale not given: the % may be the effect or the level left. The method, boiled down:
as §3

Series [17] concerns Mus musculus. Put plainly: Anti-atherosclerotic activity in apoE knockout mouse fed with western-type diet assessed as reduction in lymphocyte count at 12.5 mg/kg/day, ig for 7 weeks by flow cytometric analysis relative to control. Format: functional. Also noted: scale not given: the % may be the effect or the level left. The method, boiled down: as §3
Series [18] concerns Mus musculus. Put plainly: Anti-atherosclerotic activity in apoE knockout mouse fed with western-type diet assessed as reduction in plasma SM level at 12.5 mg/kg/day, ig for 7 weeks relative to control. Format: functional. Further details: scale not given: the % may be the effect or the level left. The method, boiled down: as §4
Series [19] in a line: Tmax in C57BL/6J mouse at 50 mg/kg/day, ig by HPLC-MS/MS analysis. Format: ADME, organism-based. The following applies: in vivo, po. The method, boiled down: as §1

Regarding `CCc1ccccc1COc1ccccc1C(=O)Nc1cccnc1`, the mean residence time (MRT inf) in series [1] was determined as 3.64 h; in [15] it was 2.57 h. In series [2], the AUC(0-inf) worked out at 2360 ng·h/mL. Further, the Activity result in the series with BMDM [3] is “Dose-dependent effect”; in the series on Mus musculus [4], 28%; in the series on Mus musculus [5], 51%; with Mus musculus [6], 41%; in the series on Mus musculus [7], “Dose-dependent effect”; with Mus musculus [16], 16%. In addition, the Activity is reported as 21% in the series on Mus musculus [17] and 25% with Mus musculus [18]. Moreover, the results for the highest concentration (Cmax) in series [8] and in series [9] were 6120 ng/mL and 2530 ng/mL, respectively. For the same compound, the time of peak concentration (Tmax) amounted to 6.6 min in series [10] and 4.8 min in series [19]. The result in the series on Mus musculus [11] was inactive. The IC50 in series [12] amounted to 880 nM. For the same compound, in the series with BMDM [13], the inhibition result is “Active”. Also, the outcome with Mus musculus [14] was Active.
